# Test: Cytotoxicity against human […] cells
# Format: functional, cell-based
# Outline: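 In vitro assay on the human gastric cancer line BGC-823, one of a panel of human cancer lines. Viability was read out by the MTT method, following a previously published procedure.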
row,Compound,IC50
1,C=C1C(=O)O[C@]2(C)CC[C@@H]1C[C@H](O)/C(C)=C/C/C=C(\C)CC[C@@H]2O,> 10 µg/mL
2,C=C1C(=O)O[C@]2(C)CC[C@@H]1C[C@H](O)/C(C)=C/C/C=C(\C)CC[C@@H]2OC(C)=O [DENDRONPHOLIDE A],> 10 µg/mL
3,C=C1C(=O)O[C@]2(C)CC[C@@H]1C[C@@H](O)/C(C)=C/C/C=C(\C)CC[C@@H]2OC(C)=O [DENDRONPHOLIDE B],> 10 µg/mL
4,C=C(C(=O)OC)[C@@H]1CC[C@@](C)(O)[C@@H](O)CC/C(C)=C/C/C=C(\C)[C@@H](O)C1 [DENDRONPHOLIDE C],0.05 µg/mL
5,C=C(C(=O)OC)[C@@H]1CC[C@@](C)(O)[C@@H]2CC[C@@](C)(O2)[C@@H](OC(C)=O)CC[C@]2(C)O[C@H]2C1 [DENDRONPHOLIDE G],0.02 µg/mL
6,C=C(C(=O)O)[C@@H]1CC[C@@](C)(O)[C@@H]2CC[C@@](C)(O2)[C@@H](OC(C)=O)CC[C@](C)(O)[C@H](O)C1 [DENDRONPHOLIDE I],> 10 µg/mL
7,C=C(C(=O)O)[C@@H]1CC[C@@](C)(O)[C@@H]2CC[C@@](C)(O2)[C@@H](O)CC[C@](C)(O)[C@H](OC(C)=O)C1 [DENDRONPHOLIDE J],0.2 µg/mL
8,C=C(C(=O)O)[C@@H]1CC[C@@](C)(O)[C@@H]2CC[C@@](C)(O2)[C@@H](OC(C)=O)CC[C@](C)(OC)[C@H](O)C1 [DENDRONPHOLIDE K],> 10 µg/mL
9,C=C(C(=O)OCC)[C@@H]1CC[C@@](C)(O)[C@@H]2CC[C@@](C)(O2)[C@@H](OC(C)=O)C/C=C(\C)[C@H](O)C1 [DENDRONPHOLIDE O],> 10 µg/mL
10,C=C(C(=O)OC)[C@@H]1CC[C@@](C)(O)[C@@H]2CC[C@@](C)(O2)[C@@H](OC(C)=O)C/C=C(\C)[C@H](O)C1 [DENDRONPHOLIDE P],> 10 µg/mL
11,C=C1C(=O)O[C@]2(C)CC[C@@H]1C[C@@H](OC(C)=O)[C@@]1(C)CC[C@H](O1)[C@@](C)(O)CC[C@@H]2OC(C)=O [DENDRONPHOLIDE Q],> 10 µg/mL
12,C=C(C(=O)O)[C@@H]1CC[C@@](C)(O)[C@@H](OC(C)=O)CCC(=C)[C@@H]2CC[C@@](C)(O2)[C@H](O)C1 [DENDRONPHOLIDE R],> 10 µg/mL

# Source: ChEMBL document CHEMBL1155032, “Dendronpholides A-R, cembranoid diterpenes from the chinese soft coral Dendronephthya sp” (J Nat Prod, 2008)
